Measurements reported in ChEMBL document CHEMBL5303300, “EUbOPEN Chemogenomics Library - Multiplex” (2023).
Where “and” joins values, the source holds several entries; their conditions need not be identical. Equal entries are not always repeated.

Tested on: Fibroblast
Assay: Multiplex assay against human fibroblast
Type: toxicity, cell-based
Settings: number of replicates 2
Method in brief: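 Hoechst33342, BioTracker Green Microtubule Cytoskeleton Dye, MitoTracker Red and Annexin V Alexa Fluor 680 were added to live cells at seeding, and imaging on a CQ1 microscope at 37°C and 5% CO2 followed compound addition. Gating by CellPathfinder machine learning separated cells into Hoechst high-intensity objects or normal cells, then normal cells into healthy, pyknosed or fragmented nuclei, then pyknosed cells into mitotic or apoptotic. Per cents of healthy-nucleus cells are reported for the tubulin, mitochondrial-mass and membrane-permeability phenotypes.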

[1] = 12 h, 1 µM, compound concentration 1 uM
[2] = 12 h, 10 µM, compound concentration 10 uM
[3] = 24 h, 1 µM, compound concentration 1 uM
[4] = 24 h, 10 µM, compound concentration 10 uM
[5] = 48 h, 1 µM, compound concentration 1 uM
[6] = 48 h, 10 µM, compound concentration 10 uM

CCCCOc1c(C(=O)c2c(F)cc(C)cc2F)c[nH]c2nncc1-2
Population Apoptotic (%) [1]: 52% and 40% | Population Fragmented Nuclei (%) [1]: 11% and 8% | Population Healthy Nuclei (%) [1]: 61% and 73% | Population Hoechst High Intensity Objects (%) [1]: 0% | Population Membrane Permeable-Phenotype (%) [1]: 8% and 5% | Population Mitochondria Different-Phenotype (%) [1]: 0% | Population Mitotic Cells (%) [1]: 47% and 60% | Population Normal (%) [1]: 100% | Population Pyknosed Nuclei (%) [1]: 27% and 18% | Population Tubulin-Different-Phenotype (%) [1]: 21% and 12% | Total Cell Count [1]: 200 and 276 | Population Apoptotic (%) [2]: 57% and 64% | Population Fragmented Nuclei (%) [2]: 10% and 8% | Population Healthy Nuclei (%) [2]: 64% and 57% | Population Hoechst High Intensity Objects (%) [2]: 0% | Population Membrane Permeable-Phenotype (%) [2]: 2% and 8% | Population Mitochondria Different-Phenotype (%) [2]: 1% and 0% | Population Mitotic Cells (%) [2]: 42% and 35% | Population Normal (%) [2]: 99% | Population Pyknosed Nuclei (%) [2]: 25% and 33% | Population Tubulin-Different-Phenotype (%) [2]: 22% and 19% | Total Cell Count [2]: 271 and 238 | Population Apoptotic (%) [3]: 50% and 43% | Population Fragmented Nuclei (%) [3]: 14% and 7% | Population Healthy Nuclei (%) [3]: 55% and 66% | Population Hoechst High Intensity Objects (%) [3]: 0% | Population Membrane Permeable-Phenotype (%) [3]: 7% | Population Mitochondria Different-Phenotype (%) [3]: 0% and 1% | Population Mitotic Cells (%) [3]: 49% and 56% | Population Normal (%) [3]: 100% | Population Pyknosed Nuclei (%) [3]: 29% and 25% | Population Tubulin-Different-Phenotype (%) [3]: 26% and 11% | Total Cell Count [3]: 193 and 267 | Population Apoptotic (%) [4]: 81% and 68% | Population Fragmented Nuclei (%) [4]: 10% | Population Healthy Nuclei (%) [4]: 64% and 51% | Population Hoechst High Intensity Objects (%) [4]: 0% | Population Membrane Permeable-Phenotype (%) [4]: 4% | Population Mitochondria Different-Phenotype (%) [4]: 1% | Population Mitotic Cells (%) [4]: 18% and 31% | Population Normal (%) [4]: 99% and 100% | Population Pyknosed Nuclei (%) [4]: 25% and 37% | Population Tubulin-Different-Phenotype (%) [4]: 27% and 18% | Total Cell Count [4]: 281 and 247 | Population Apoptotic (%) [5]: 66% and 59% | Population Fragmented Nuclei (%) [5]: 18% and 9% | Population Healthy Nuclei (%) [5]: 53% and 64% | Population Hoechst High Intensity Objects (%) [5]: 1% and 0% | Population Membrane Permeable-Phenotype (%) [5]: 14% and 11% | Population Mitochondria Different-Phenotype (%) [5]: 0% | Population Mitotic Cells (%) [5]: 33% and 40% | Population Normal (%) [5]: 98% and 100% | Population Pyknosed Nuclei (%) [5]: 27% and 26% | Population Tubulin-Different-Phenotype (%) [5]: 38% and 17% | Total Cell Count [5]: 197 and 276 | Population Apoptotic (%) [6]: 76% and 77% | Population Fragmented Nuclei (%) [6]: 11% and 12% | Population Healthy Nuclei (%) [6]: 46% and 64% | Population Hoechst High Intensity Objects (%) [6]: 0% | Population Mitochondria Different-Phenotype (%) [6]: 0% and 1% | Population Mitotic Cells (%) [6]: 23% and 22% | Population Normal (%) [6]: 99% and 100% | Population Pyknosed Nuclei (%) [6]: 42% and 22% | Population Tubulin-Different-Phenotype (%) [6]: 45% and 39% | Total Cell Count [6]: 261 and 279

CN(C)[C@H]1CC[C@H](Nc2ncc3ncnc(Nc4ccc(F)c(Cl)c4)c3n2)CC1
Population Apoptotic (%) [1]: 68% and 45% | Population Fragmented Nuclei (%) [1]: 26% and 29% | Population Healthy Nuclei (%) [1]: 54% and 50% | Population Hoechst High Intensity Objects (%) [1]: 1% and 0% | Population Membrane Permeable-Phenotype (%) [1]: 4% and 9% | Population Mitochondria Different-Phenotype (%) [1]: 1% | Population Mitotic Cells (%) [1]: 31% and 55% | Population Normal (%) [1]: 98% and 99% | Population Pyknosed Nuclei (%) [1]: 18% and 19% | Population Tubulin-Different-Phenotype (%) [1]: 16% and 11% | Total Cell Count [1]: 309 and 205 | Population Apoptotic (%) [2]: 31% and 27% | Population Fragmented Nuclei (%) [2]: 30% and 24% | Population Healthy Nuclei (%) [2]: 45% and 51% | Population Hoechst High Intensity Objects (%) [2]: 18% and 10% | Population Membrane Permeable-Phenotype (%) [2]: 2% and 3% | Population Mitochondria Different-Phenotype (%) [2]: 0% | Population Mitotic Cells (%) [2]: 68% and 72% | Population Normal (%) [2]: 81% and 89% | Population Pyknosed Nuclei (%) [2]: 24% and 23% | Population Tubulin-Different-Phenotype (%) [2]: 4% and 3% | Total Cell Count [2]: 681 and 574 | Population Apoptotic (%) [3]: 54% and 67% | Population Fragmented Nuclei (%) [3]: 28% and 20% | Population Healthy Nuclei (%) [3]: 48% and 63% | Population Hoechst High Intensity Objects (%) [3]: 0% | Population Membrane Permeable-Phenotype (%) [3]: 3% and 6% | Population Mitochondria Different-Phenotype (%) [3]: 1% and 2% | Population Mitotic Cells (%) [3]: 45% and 32% | Population Normal (%) [3]: 100% and 99% | Population Pyknosed Nuclei (%) [3]: 23% and 16% | Population Tubulin-Different-Phenotype (%) [3]: 11% and 13% | Total Cell Count [3]: 208 and 288 | Population Apoptotic (%) [4]: 18% and 27% | Population Fragmented Nuclei (%) [4]: 27% and 28% | Population Healthy Nuclei (%) [4]: 44% and 47% | Population Hoechst High Intensity Objects (%) [4]: 19% and 27% | Population Membrane Permeable-Phenotype (%) [4]: 6% and 3% | Population Mitochondria Different-Phenotype (%) [4]: 0% and 1% | Population Mitotic Cells (%) [4]: 81% and 72% | Population Normal (%) [4]: 80% and 72% | Population Pyknosed Nuclei (%) [4]: 27% and 24% | Population Tubulin-Different-Phenotype (%) [4]: 5% and 4% | Total Cell Count [4]: 464 and 636 | Population Apoptotic (%) [5]: 68% and 56% | Population Fragmented Nuclei (%) [5]: 22% and 32% | Population Healthy Nuclei (%) [5]: 61% and 50% | Population Hoechst High Intensity Objects (%) [5]: 2% and 0% | Population Membrane Permeable-Phenotype (%) [5]: 7% and 9% | Population Mitochondria Different-Phenotype (%) [5]: 0% | Population Mitotic Cells (%) [5]: 31% and 43% | Population Normal (%) [5]: 97% and 99% | Population Pyknosed Nuclei (%) [5]: 15% and 17% | Population Tubulin-Different-Phenotype (%) [5]: 10% and 6% | Total Cell Count [5]: 264 and 218 | Population Apoptotic (%) [6]: 20% and 21% | Population Fragmented Nuclei (%) [6]: 31% and 34% | Population Healthy Nuclei (%) [6]: 38% and 37% | Population Hoechst High Intensity Objects (%) [6]: 22% and 26% | Population Membrane Permeable-Phenotype (%) [6]: 5% and 1% | Population Mitochondria Different-Phenotype (%) [6]: 0% | Population Mitotic Cells (%) [6]: 79% and 78% | Population Normal (%) [6]: 77% and 73% | Population Pyknosed Nuclei (%) [6]: 30% and 27% | Population Tubulin-Different-Phenotype (%) [6]: 5% and 2% | Total Cell Count [6]: 527 and 613

CC(C)S(=O)(=O)c1ccccc1Nc1nc(N[C@@H]2CCCN(CCCCCCCNC(=O)COc3cccc4c3C(=O)N(C3CCC(=O)N(C)C3=O)C4=O)C2)ncc1Cl (some centres not stated)
Population Apoptotic (%) [1]: 58% and 50% | Population Fragmented Nuclei (%) [1]: 7% and 16% | Population Healthy Nuclei (%) [1]: 50% and 56% | Population Hoechst High Intensity Objects (%) [1]: 0% and 1% | Population Membrane Permeable-Phenotype (%) [1]: 10% and 9% | Population Mitochondria Different-Phenotype (%) [1]: 5% and 6% | Population Mitotic Cells (%) [1]: 41% and 49% | Population Normal (%) [1]: 100% and 98% | Population Pyknosed Nuclei (%) [1]: 42% and 27% | Population Tubulin-Different-Phenotype (%) [1]: 58% and 39% | Total Cell Count [1]: 178 and 249 | Population Apoptotic (%) [2]: 63% and 51% | Population Fragmented Nuclei (%) [2]: 9% and 14% | Population Healthy Nuclei (%) [2]: 42% and 36% | Population Hoechst High Intensity Objects (%) [2]: 0% | Population Membrane Permeable-Phenotype (%) [2]: 33% and 29% | Population Mitochondria Different-Phenotype (%) [2]: 24% and 26% | Population Mitotic Cells (%) [2]: 36% and 49% | Population Normal (%) [2]: 100% and 99% | Population Pyknosed Nuclei (%) [2]: 47% and 48% | Population Tubulin-Different-Phenotype (%) [2]: 24% and 17% | Total Cell Count [2]: 191 and 207 | Population Apoptotic (%) [3]: 81% and 86% | Population Fragmented Nuclei (%) [3]: 16% and 21% | Population Healthy Nuclei (%) [3]: 39% and 36% | Population Hoechst High Intensity Objects (%) [3]: 0% | Population Membrane Permeable-Phenotype (%) [3]: 13% and 8% | Population Mitochondria Different-Phenotype (%) [3]: 6% and 5% | Population Mitotic Cells (%) [3]: 18% and 14% | Population Normal (%) [3]: 99% and 100% | Population Pyknosed Nuclei (%) [3]: 43% and 42% | Population Tubulin-Different-Phenotype (%) [3]: 25% and 18% | Total Cell Count [3]: 189 and 238 | Population Apoptotic (%) [4]: 76% and 74% | Population Fragmented Nuclei (%) [4]: 15% and 16% | Population Healthy Nuclei (%) [4]: 37% and 28% | Population Hoechst High Intensity Objects (%) [4]: 0% | Population Membrane Permeable-Phenotype (%) [4]: 20% and 9% | Population Mitochondria Different-Phenotype (%) [4]: 52% and 73% | Population Mitotic Cells (%) [4]: 23% and 25% | Population Normal (%) [4]: 99% | Population Pyknosed Nuclei (%) [4]: 47% and 55% | Population Tubulin-Different-Phenotype (%) [4]: 50% and 36% | Total Cell Count [4]: 193 and 186 | Population Apoptotic (%) [5]: 86% and 96% | Population Fragmented Nuclei (%) [5]: 15% and 24% | Population Healthy Nuclei (%) [5]: 46% and 36% | Population Hoechst High Intensity Objects (%) [5]: 0% and 1% | Population Membrane Permeable-Phenotype (%) [5]: 19% and 21% | Population Mitochondria Different-Phenotype (%) [5]: 4% and 6% | Population Mitotic Cells (%) [5]: 13% and 3% | Population Normal (%) [5]: 100% and 98% | Population Pyknosed Nuclei (%) [5]: 38% | Population Tubulin-Different-Phenotype (%) [5]: 24% and 27% | Total Cell Count [5]: 178 and 207 | Population Apoptotic (%) [6]: 85% and 88% | Population Fragmented Nuclei (%) [6]: 14% and 22% | Population Healthy Nuclei (%) [6]: 35% and 28% | Population Hoechst High Intensity Objects (%) [6]: 1% | Population Membrane Permeable-Phenotype (%) [6]: 7% and 16% | Population Mitochondria Different-Phenotype (%) [6]: 37% and 27% | Population Mitotic Cells (%) [6]: 14% and 11% | Population Normal (%) [6]: 98% | Population Pyknosed Nuclei (%) [6]: 50% and 49% | Population Tubulin-Different-Phenotype (%) [6]: 70% and 53% | Total Cell Count [6]: 184 and 191
